Assay outcomes: PubChem BioAssay, Sanford-Burnham Center for Chemical Genomics
SENP7 block: SENP7 protease inhibitors, primary screen, biochemical, luminescence, uHTS. Sentrin-specific protease 7 (Homo sapiens), Q9BQF6. inhibition, % at 5 µM. recombinant SENP7, Z-RLRGG-aminoluciferin luminescence, 40 min. hit rate 1.5% among 330,000. AID 434973, 2010;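 active = inhibition above about 50% at the single test dose, limit read from the data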
SENP8 block-1: human SENP8 protease inhibitors, primary screen, biochemical, fluorescence, Nedd8 protein substrate, uHTS. inhibition, % at 20 µM. Sentrin-specific protease 8 (Homo sapiens), Q96LD8. AID 602440, 2012. hit rate 0.64% among 360,000. recombinant SENP8; in the data active = inhibition mostly above about 40%, no sharp cut-off; inactive = mostly below about 27%
SENP8 block-2: SENP8 protease inhibitors, primary screen, biochemical, luminescence; purified SENP8, Z-RLRGG-aminoluciferin cleavage; inhibition, % at 10 µM; hit rate 1.2% among 330,000; AID 2540, 2010; in the data active = inhibition above about 50%
SENP6 block: SENP6 protease inhibitors, primary screen, biochemical, luminescence, uHTS. hit rate 1.8% among 330,000. Recombinant SENP6 catalytic domain, aminoluciferin luminescence. inhibition, % at 10 µM;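 active = inhibition above about 50% at the single tested dose, limit read from the data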
Target sequence (Q9GZR1 628-1112 limits assumed): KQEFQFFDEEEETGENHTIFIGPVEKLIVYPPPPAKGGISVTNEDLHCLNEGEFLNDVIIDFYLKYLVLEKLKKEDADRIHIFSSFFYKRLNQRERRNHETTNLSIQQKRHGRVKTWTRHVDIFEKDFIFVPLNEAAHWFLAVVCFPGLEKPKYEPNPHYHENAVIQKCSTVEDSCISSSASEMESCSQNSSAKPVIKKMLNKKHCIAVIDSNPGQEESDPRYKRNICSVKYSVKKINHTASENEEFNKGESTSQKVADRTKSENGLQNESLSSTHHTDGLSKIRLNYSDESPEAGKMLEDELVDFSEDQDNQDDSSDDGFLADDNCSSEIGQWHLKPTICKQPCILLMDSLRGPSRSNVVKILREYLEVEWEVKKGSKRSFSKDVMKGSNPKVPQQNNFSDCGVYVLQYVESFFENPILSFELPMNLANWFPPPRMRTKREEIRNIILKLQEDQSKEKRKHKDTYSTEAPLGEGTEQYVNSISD
SENP1 inh: human SENP1 catalytic domain inhibitors, primary screen, biochemical, FRET, uHTS. inhibition, % at 10 µM. recombinant SENP1 catalytic domain, CyPet-SUMO1-YPet FRET cleavage. Sentrin-specific protease 1 (Homo sapiens), Q9P0U3. hit rate 0.21% among 360,000;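 active = inhibition at least 30% at 10 µM, raw YFP signal under a set limit, fluorescence ratio 0.5 to 1.5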
Target sequence (Q9P0U3 419-644 limits assumed): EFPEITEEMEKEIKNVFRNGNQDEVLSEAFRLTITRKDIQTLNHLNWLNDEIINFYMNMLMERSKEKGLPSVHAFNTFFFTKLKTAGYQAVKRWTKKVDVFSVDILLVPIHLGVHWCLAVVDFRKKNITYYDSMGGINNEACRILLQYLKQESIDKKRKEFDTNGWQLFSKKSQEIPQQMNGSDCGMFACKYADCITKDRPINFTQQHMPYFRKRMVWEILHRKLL
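Test system: hSENP1 catalytic domain, recombinant; Amount: 20 pM final SENP1 enzyme; Medium: Tris pH 8 buffer plus EDTA, NaCl, BME, BSA, NP40, catalase; Schedule: 50 min enzyme reaction, room temperature, light-protected; Technique: FRET fluorescence in CFP and YFP emission channels; Controls: no-enzyme wells low, DMSO-plus-enzyme wells high control.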
SENP8 inh conf: human SENP8 protease inhibitors, confirmation, biochemical, Nedd8 protein substrate, single concentration. shares compounds with SENP8 block-1. purified SENP8, Nedd8-AMC/pro-Nedd8 cleavage fluorescence, 30 min. inhibition, % at 25 µM. hit rate 15% among 1,400; in the data active = inhibition mostly above about 39%, no sharp cut-off; inactive = mostly below about 34%
Of the large screens only hits and unclear results are named; the others gave an inactive call (follow-up assays come after a bar, where shown); ! = a repeat was not active. Shown are actives, neighbours in structure and some others; about 2.5% of the full set was active somewhere.

Cc1cc(NC2CCCC2)n2nc(C)c(-c3ccccc3)c2n1	none
COc1cc(NC(=O)C2CCCCN2)ccc1OCC(C)C (centres undefined)	SENP8 block-1 27.2 | SENP8 inh conf inactive
Cn1cccc1CNC(=S)Nc1ccccc1Cl	SENP8 block-1 40.1 | SENP8 inh conf inactive
CCc1ccc2c(c1)c1nnc(NN)nc1n2CC	SENP8 block-1 72 | SENP8 inh conf inactive
Cc1cc(=O)oc2cc(OCC(=O)NCCc3c[nH]c4ccc(F)cc34)ccc12	none
Cc1occc1C(=O)N/N=C/c1cccnc1	none
COC(=O)CSc1nc2ccccc2o1	none
COC(=O)Nc1ccc(S(=O)(=O)NC2CCS(=O)(=O)C2)cc1 (centres undefined)	SENP8 block-1 45.4 | SENP8 inh conf inactive
C=CCn1c(SCC(=O)Nc2cc(C)on2)nnc1C1COc2ccccc2O1 (centres undefined)	none
Cc1cc(NS(=O)(=O)c2ccc(NC(=O)C(C(C)C)N3C(=O)c4ccccc4C3=O)cc2)nc(C)n1 (centres undefined)	none
C=CC(C)(O)CCC=C(C)C (centres undefined)	SENP8 block-1 41 | SENP8 inh conf inactive
O=C(CSc1nc2ccccc2[nH]1)c1c[nH]c2ccccc12	none
COc1ccc(/C=N/NS(=O)(=O)c2ccccc2)cc1OC(=O)c1ccc(C)cc1	SENP8 block-1 41.2 | SENP8 inh conf inactive
COc1ccccc1OCCCCN1CCN(c2ccccc2OC)CC1	SENP8 block-1 48 | SENP8 inh conf inactive
Cn1cnc2c(=O)[nH]cc([N+](=O)[O-])c21	SENP8 block-1 84 | SENP8 inh conf 59
CCc1noc(C)c1C(=O)NCCc1ccc(Cl)cc1	none
CCOc1ccc(OCCCCN2CCCC2)cc1	SENP8 block-1 42 | SENP8 inh conf inactive
CCCCc1ccc(S(=O)(=O)NC2CCS(=O)(=O)C2)cc1 (centres undefined)	none
COc1cc(-c2nc(-c3ccccn3)no2)cc(OC)c1OC	none
COc1cc(C(=O)OC2CC3CCC2(C)C3(C)C)ccc1OC(C)=O (centres undefined)	SENP8 block-1 62 | SENP8 inh conf inactive
COc1ccc(-c2noc(N(C)CC(=O)Nc3cccc(C(F)(F)F)c3)n2)cc1	SENP8 block-1 43 | SENP8 inh conf inactive
COc1ccc(CCn2nnnc2C(CC(C)C)N2CCN(c3ncccn3)CC2)cc1OC (centres undefined)	SENP8 block-1 42.8 | SENP8 inh conf inactive
NS(=O)(=O)c1ccc(N/N=C/c2cn(-c3ccccc3)nc2-c2ccccc2)c([N+](=O)[O-])c1	SENP8 block-1 54 | SENP8 inh conf inactive
O=[N+]([O-])c1ccc(/C=N\N2CCN(c3ccc(Cl)cc3)CC2)cc1	none
COc1ccccc1NS(=O)(=O)c1ccc(N/N=C/c2c(C)nn(-c3ccccc3)c2N2CCCC2)c([N+](=O)[O-])c1	SENP8 block-1 45 | SENP8 inh conf inactive
O=C(Nc1cc(-c2ccccc2)[nH]n1)c1ccc(Cl)cc1	SENP7 block 67, SENP8 block-1 40, SENP6 block 69 | SENP8 inh conf inactive
CC(C)CC(=O)NS(=O)(=O)c1ccc(N)cc1	none
COc1ccc(C(=O)CSc2nnc(C(CO)NC(=O)c3ccc(OC)cc3)n2C)cc1 (centres undefined)	SENP8 block-1 73 | SENP8 inh conf inactive
CCN1C(=S)SC(=O)C1=C1C=C(C)OC(C)=C1	SENP8 block-1 48 | SENP8 inh conf inactive
O=c1[nH]cnc2sc3c(c12)CCN(Cc1ccccc1)C3	none
c1ccc(-c2cc(-c3nc(-c4ccccn4)no3)c3ccccc3n2)cc1	none
Cc1ccc(N2C(=O)Nc3ccc(Br)cc3C2(O)C(=O)NCCN(C)C)cc1C (centres undefined)	none
C=CCNc1nc2c3ccccc3n(C(C)=O)c2s1	SENP8 block-1 51.0 | SENP8 inh conf inactive
Cc1cc(=O)[nH]c(SCc2ccccc2)n1	none
CC(OC(=O)C1=COCCO1)C(=O)Nc1ncc(Cl)cc1Cl (centres undefined)	none
Cc1cccc(C(=O)OC(C)CN2C(C)CCCC2C)c1 (centres undefined)	none
Cc1[nH]n2c(=O)cc(-c3ccc([N+](=O)[O-])cc3)nc2c1-c1ccccc1	SENP8 block-1 44 | SENP8 inh conf inactive
CC1CCN(c2ccc(NC(=S)NC(=O)c3ccco3)cc2)CC1	SENP8 block-1 42.4 | SENP8 inh conf inactive
CC(OC(=O)c1ccc(-c2ccc([N+](=O)[O-])cc2)o1)C(=O)NC(N)=O (centres undefined)	none
CC(C)(C)OC(=O)N1Cc2ccccc2C[C@H]1C(=O)O	SENP8 block-1 40.1 | SENP8 inh conf 68.2
O=[N+]([O-])c1ccc(/C=[N+](\[O-])CCO)o1	SENP8 block-1 44.7 | SENP8 inh conf inactive
C=CCn1c(C)cc(C(=O)CSc2nnc(NC(C)C)s2)c1C	SENP8 block-1 44 | SENP8 inh conf inactive
O=C(COC(=O)c1ccc(F)c(S(=O)(=O)N2CCOCC2)c1)Nc1ccc(Cl)cn1	none (no result: SENP7 block, SENP8 block-2, SENP6 block)
CCOC(=O)NNc1ccccc1	none
CC1(C)CC(=O)c2c(O)cc(O)cc2O1	none
CCCCOC(=O)Nc1cccc(C(C)=O)c1	none
COC/C=C/C1=CC2=CC(=O)C(C)(OC(=O)c3cnc4ccccc4n3)C(=O)C2=CN1Cc1ccccc1 (centres undefined)	SENP8 block-1 45 | SENP8 inh conf inactive
CCOC(=O)c1sc(-c2ccc(F)cc2)cc1N	none
COc1ccc(-c2csc3ncnc(N4CCN(c5ccc(OC)cc5)CC4)c23)cc1	none
Cc1noc(NS(=O)(=O)c2ccc(NC(=O)C(Cl)(Cl)Cl)cc2)c1C	none
COC(=O)[C@H](Cc1ccccc1)NC(=O)NCCc1ccccc1F	none
COc1cc(CNc2ncnc3c2ncn3[C@H]2CN(Cc3ccco3)C[C@@H](CO)O2)cc(OC)c1OC	none (no result: SENP7 block, SENP8 block-2, SENP6 block)
COc1ccc(CCNC(=O)C2CCN(S(=O)(=O)c3cnc[nH]3)CC2)cc1OC	SENP8 block-1 40.1 | SENP8 inh conf inactive
COc1cc(CC(=O)OCC(=O)Nc2cc([N+](=O)[O-])ccc2Cl)cc(OC)c1OC	SENP8 block-1 40 | SENP8 inh conf inactive
O=[N+]([O-])c1cc(Cl)ccc1NCCNS(=O)(=O)c1ccccc1	SENP8 block-1 42.6 | SENP8 inh conf inactive
